According to ChEMBL document CHEMBL2169772, “Discovery of (2S)-1-[4-(2-{6-amino-8-[(6-bromo-1,3-benzodioxol-5-yl)sulfanyl]-9H-purin-9-yl}ethyl)piperidin-1-yl]-2-hydroxypropan-1-one (MPC-3100), a purine-based Hsp90 inhibitor” (J Med Chem, 2012):
Values after ≈ are worked out from the molar mass of the structure shown.

Assays:
Mus musculus [1] = test: Toxicity in nude mouse xenografted with human NCI-N87 cells assessed as effect on body weight at 125 mg/kg, po qd for 22 days measured twice a week; assay type: organism-based; set-up: dose 125 mg/kg, route oral; details: in vivo, 528 h
In short: (§1)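 Female nude mice (Crl:NU-Fox1nu) implanted subcutaneously in the right flank with 5 million NCI-N87 cells. At median tumor volume of roughly >100 mm3, randomized to 5 cohorts of 10. Dosed orally once daily for 22 days with vehicle (40% w/w Captisol) or 50, 75, 125 or 200 mg/kg. Tumor size and body weight measured at least twice weekly.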

NCI-N87 [2] = test: Antitumor activity against human NCI-N87 cells xenografted in nude mouse assessed as tumor regression at 125 mg/kg, po qd for 22 days measured twice a week; details: 528 h
NCI-N87 [3] = test: Antitumor activity against human NCI-N87 cells xenografted in po dosed nude mouse assessed as tumor growth inhibition administered as qd for 22 days measured twice a week; assay type: functional, organism-based; in short: as §1
[4] = Permeability of the compound after 30 mins by PAMPA; assay type: ADME; details: read-out: permeability
In short: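 Double-sink PAMPA with donor solutions at pH 5.0, 6.2 and 7.4. Filter coated with phospholipid in dodecane. Sandwich incubated 30 min at 37 °C with stirring equivalent to a 40 μm aqueous boundary layer. Permeability calculated from UV spectra at 250–490 nm. Verapamil run as positive control.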

LNCaP = test: Cytotoxicity against human LNCAP cells assessed as inhibition of tumor growth incubated for 72 hrs by luminometry; assay type: functional, cell-based
In short: (§2)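 Cells seeded at 5000 per well in DMEM with 10% serum and left overnight. Compound added from DMSO dilutions (0.4% DMSO final) for 72 h. After 5 min at room temperature, ATPLite two-step lysis and substrate added, 5 min incubation, then luminescence read. Values are the mean of at least two experiments.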

[5] = Solubility of compound in phosphate buffer at pH 7.4; assay type: physicochemical
[6] = AUC in Swiss nude mouse at 2.5 mg/kg, iv by LC-ESI-MS/MS method; assay type: ADME, organism-based; set-up: dose 2.5 mg/kg, route intravenous; details: plasma
In short: (§3)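 Intravenous dose in mice, vehicle DMA/PEG300/EtOH/H2O 3/40/12/45. Sampling at 5, 15, 30, 60, 120, 240, 480 and 720 min, three or five animals per time point. Cardiac-puncture EDTA plasma. Acetonitrile protein precipitation with internal standard, then LC-ESI-MS/MS (10–10 000 ng/mL curve). Parameters by noncompartmental fit.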

[7] = Cytotoxicity against human NCI-ADR-RES cells overexpressing P-gp 1 assessed as inhibition of tumor growth incubated for 72 hrs by luminometry; assay type: functional, cell-based; in short: as §2
A549 = test: Cytotoxicity against human A549 cells assessed as inhibition of tumor growth incubated for 72 hrs by luminometry; assay type: functional, cell-based; details: A549, 72 h; in short: as §2
[8] = AUC in Swiss nude mouse at 100 mg/kg, po by LC-ESI-MS/MS method; assay type: ADME, organism-based; set-up: dose 100 mg/kg, route oral; details: plasma
In short: (§4)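 Single oral gavage in mice, vehicle 40% Captisol in phosphate buffer. EDTA plasma from cardiac puncture. Acetonitrile precipitation with internal standard, then LC-ESI-MS/MS quantitation against a 10–10 000 ng/mL standard curve. Cmax and AUC by noncompartmental analysis.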

Mus musculus [9] = test: Toxicity in nude mouse xenografted with human NCI-N87 cells assessed as effect on body weight at 200 mg/kg, po qd for 22 days measured twice a week; assay type: organism-based; set-up: dose 200 mg/kg, route oral; details: in vivo, 528 h; in short: as §1
BT-474 = test: Cytotoxicity against human BT474 cells assessed as inhibition of tumor growth incubated for 72 hrs by luminometry; assay type: functional, cell-based; details: BT-474, 72 h; in short: as §2
[10] = Cmax in Swiss nude mouse at 100 mg/kg, po by LC-ESI-MS/MS method; assay type: ADME, organism-based; set-up: dose 100 mg/kg, route oral; details: in vivo; in short: as §4
Mus musculus [11] = test: Hepatic clearance in Swiss nude mouse at 2.5 mg/kg, iv by LC-ESI-MS/MS method; assay type: ADME, organism-based, Liver; set-up: dose 2.5 mg/kg, route intravenous; details: in vivo; in short: as §3
Heat shock protein HSP90 = Heat shock protein HSP90 (Homo sapiens, UniProt P07900+P08238); test: Inhibition of human HSP90 in NCI-N87 cells assessed as degradation of Her2 incubated for 24 hrs by Western blot method; assay type: cell-based
In short: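 Cells exposed to a range of concentrations for 24 h. Lysates analyzed by Western blot with Her2-, Hsp70- and Akt-specific antibodies.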

[12] = Oral bioavailability in Swiss nude mouse at 100 mg/kg administered using captisol and phosphate buffer system formulation by LC-ESI-MS/MS method; details: in vivo
[13] = Metabolic stability in human liver microsomes assessed as percent of residual drug in presence of NADPH incubated for 40 mins by LC-ESI-MS/MS method; assay type: ADME, Microsome; details: liver microsomes, read-out: Stability
In short: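 Test article incubated in duplicate with human liver microsomes (0.5 mg/mL protein) in 100 mM potassium phosphate pH 7.4. Started with 1 mM NADPH. Stopped with acetonitrile at 0, 10, 20 and 40 min. LC-MS/MS peak area at 40 min reported as percent of 0 min. No-NADPH control incubated for 40 min.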

For `C[C@H](O)C(=O)N1CCC(CCn2c(Sc3cc4c(cc3Br)OCO4)nc3c(N)ncnc32)CC1`, the Activity (Mus musculus [1]) was “Non-toxic”, the tumor regression at 125 mg/kg (NCI-N87 [2]) was 10% and the TGI (NCI-N87 [3]) was “Dose-dependent effect”. For the same compound, the Papp at 0.5 h [4] was > 350 ×10⁻⁶ cm/s, the IC50 (LNCaP) was 510 nM and the solubility [5] was 20 µM (≈ 11 µg/mL). The AUC [6] was 2110 ng·h/mL, the IC50 [7] was 4300 nM and the IC50 (A549) was 770 nM. For the same compound, the AUC [8] was 81800 ng·h/mL, the Activity (Mus musculus [9]) was “Non-toxic” and the IC50 (BT-474) was 550 nM. The Cmax [10] was 13100 ng/mL, the CLH (Mus musculus [11]) was 19.78 mL/min/kg and the IC50 (Heat shock protein HSP90) was 100 nM. For the same compound, the inhibition (Heat shock protein HSP90) was “Dose-dependent effect”, the bioavailability [12] was > 50% and the remaining at 40 min [13] was 42%.
